Measured values taken from ChEMBL document CHEMBL3091326, “Design, synthesis, and evaluation of curcumin-derived arylheptanoids for glioblastoma and neuroblastoma cytotoxicity” (Bioorg Med Chem Lett, 2013).
pIC50: −log10 of the molar value.

Columns and labels:
SK-N-SH = assay: Cytotoxicity against human SK-N-SH cells after 5 days by methylene blue staining assay; type: functional, cell-based; conditions: 120 h
How it was run: (§1)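 Cells exposed in triplicate to vehicle or increasing compound concentrations; survival read 5 days post-exposure. Cell mass quantified by methylene blue staining, dye solubilized in 0.1N HCl, absorbance at 610nm. Mean and standard deviation; significance vs media control by Dunnett's multiple comparisons test. IC50 derived from dose-response data.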

[1] = Cytotoxicity against human U87MG cells after 5 days by methylene blue staining assay; type: functional, cell-based, U-87MG ATCC; conditions: U-87 MG, 120 h; how it was run: as §1
SK-N-FI = assay: Cytotoxicity against human SK-N-FI cells after 5 days by methylene blue staining assay; type: functional, cell-based; conditions: 120 h; how it was run: as §1
[2] = Cytotoxicity against human U87MG cells expressing sh-GFP after 5 days by methylene blue staining assay; type: functional, cell-based, U-87MG ATCC; conditions: U-87 MG, 120 h; how it was run: as §1
[3] = Cytotoxicity against human CD34-positive blood stem/progenitor cells at 0.3 to 30 uM after 10 to 14 days by inverted light microscopic analysis; type: cell-based
How it was run: (§2)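 Human CD34+ progenitor cells isolated from umbilical cord blood, treated in triplicate at 0.3, 3.0 and 30 µM in colony-forming unit assays. Progenitor cell (colony) frequency determined after 14 days; compared against control.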

[4] = Cytotoxicity against human CD34-positive blood stem/progenitor cells at 30 uM after 10 to 14 days by inverted light microscopic analysis relative to control; type: cell-based; how it was run: as §2
[5] = Cytotoxicity against p53-knockdown human U87MG cells after 5 days by methylene blue staining assay; type: functional, cell-based, U-87MG ATCC; conditions: U-87 MG, 120 h; how it was run: as §1

SMILES	pIC50 (SK-N-SH)	pIC50 [1]	pIC50 (SK-N-FI)	pIC50 [2]	Activity [3]	Activity [4]	pIC50 [5]
COc1cc(OC)c(C(C#CCCc2ccc(O[Si](C)(C)C(C)(C)C)cc2)CC(=O)c2ccc(O[Si](C)(C)C(C)(C)C)cc2)c(OC)c1 (centres undefined)	4.31	4.72	< 4.00				
COc1cc(OC)c(C(C#CCCc2ccc(O[Si](C)(C)C(C)(C)C)cc2)CC(=O)c2ccc(OC(C)=O)cc2)c(OC)c1 (centres undefined)	4.93	5.10	4.66	5.16	Non-toxic	20%	5.15
COc1cc(OC)c(C(C#CCCc2ccc(O[Si](C)(C)C(C)(C)C)cc2)CC(=O)c2ccc(O)cc2)c(OC)c1 (centres undefined)	4.74	5.12	4.51	5.15	Non-toxic		5.15
COc1cc(/C=C/C(=O)CC(=O)/C=C/c2ccc(O)c(OC)c2)ccc1O [CURCUMIN]	5.19	5.09	4.95				
